This data set in a line: Toxicity liver stage against HepG2, at 10uM. In kind it is cell-based. On the set-up: test concentration 10 uM, cell line HepG2-A16-CD81EGFP. The following applies: human, HepG2-A16-CD81EGFP cells; read-out: INHIBITION
An outline of the steps: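 Uninfected HepG2-A16-CD81EGFP cells, 3 × 10^3 per well, 1536-well, plated on prespotted compound at 10 μM final, parasite-free screening media added to match infected plates; puromycin 10 μM positive, DMSO 0.5% negative; run in parallel with 48 h PbLuc assay at 37 °C, 5% CO2; viability by CellTiter-Glo luminescence, normalized to controls.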
Take `c1ccc(O[C@H]2COCCN(CC3CC3)C2)cc1`: the cytotoxicity at 10 µM was found to be 5.76%.

In the case of `COc1ccc(C(=O)N2CCN3C(=O)CNC(=O)[C@@H]3C2)cc1`, the cytotoxicity at 10 µM is -7.1%.

Consider `CCN(CC)CC[C@H]1CN(C(=O)CC(C)(C)C)CC[C@H]1CC(=O)O`, for which the cytotoxicity at 10 µM is -0.668%.

On to `CSc1ncccc1C(=O)N(CCO)Cc1ccccc1`, for which the cytotoxicity at 10 µM was 2.22%.

Take `O=C(c1cccc(C(F)(F)F)c1)N1CC(=O)N(C2CCC2)CC(O)C1` (stereo unspecified): the cytotoxicity at 10 µM was -3.16%.

As to `Cc1ccc2c(c1)C1(CC(=O)Nc3[nH]ncc31)C(=O)N2C` (stereo unspecified), the cytotoxicity at 10 µM was -1.6%.

In the case of `CC1CC(=O)c2cc(C(=O)N3CCc4ccccc43)c(=O)[nH]c2C1` (stereo unspecified), the cytotoxicity at 10 µM is -5.67%.

`Cn1cc(NC(=O)CNC(=O)N2CCN(c3ccccc3)CC2)cn1`: the cytotoxicity at 10 µM came to 0.0207%.

For the molecule `Cn1nc(N2CCCC(C(=O)Nc3nccs3)C2)ccc1=O` (stereo unspecified), the cytotoxicity at 10 µM was found to be 3.19%.

Consider `Cn1cccc1C(=O)N1CCc2ccc(=O)n(C)c2CC1`, for which the cytotoxicity at 10 µM is -0.756%.

For `Cc1cc(C(=O)N2C[C@@H]3COC[C@]3(c3nnc(C(C)C)o3)C2)on1`, the cytotoxicity at 10 µM is -2.52%.

Regarding `CCOc1cc(C)c(-c2cc(N)[nH]n2)cc1OCC`, the cytotoxicity at 10 µM is -7.27%.

As for `O=c1c2cn[nH]c2nc(SCCN2CCOCC2)n1-c1ccccc1`, the cytotoxicity at 10 µM is 0.219%.

As to `CCO[C@@H]1CO[C@@]2(CCCN(C(=O)c3ccc(OC)c(F)c3)C2)C1`, the cytotoxicity at 10 µM was determined as 3.02%.

As to `CCn1cc(S(=O)(=O)N(CCc2ccccc2)Cc2ccn(C)n2)cn1`, the cytotoxicity at 10 µM was 2.6%.

With `Cc1ccc(NC(=O)c2n[nH]c(-n3cnnc3)n2)cc1C`, the cytotoxicity at 10 µM is -1.4%.

`CCC(=O)NCCc1cc2nc(-c3ccncc3)ccn2n1`: the cytotoxicity at 10 µM stood at 1.65%.

`Cc1noc(C)c1CN(C)C(=O)C1CCCCN1CC(C)C` (stereo unspecified): the cytotoxicity at 10 µM came out at 2.64%.

As to `Cc1cccc2nc(CN3CCCC(C)C3)cc(=O)n12` (stereo unspecified), the cytotoxicity at 10 µM worked out at 2.46%.

In the case of `Cc1ccc(CNC(=O)C2CCN(C(=O)C(C)C)CC2)n1C`, the cytotoxicity at 10 µM turned out to be 5.71%.

In the case of `CCC(CC)N(Cc1cc(=O)n(C)c(=O)n1C)C1CC1`, the cytotoxicity at 10 µM was 15.8%.

On to `Cc1nnc(C(C)Nc2cccc(COCCOC(C)C)c2)o1` (stereo unspecified), for which the cytotoxicity at 10 µM turned out to be 2.29%.

Take `CN(C1CCN(c2ccccn2)CC1)S(=O)(=O)c1ccccc1F`: the cytotoxicity at 10 µM came out at 14%.

Consider `COCCNC(=O)C1(c2ccc(C)c(OC)c2)CCCC1`, for which the cytotoxicity at 10 µM was -3.21%.

Take `Fc1ccc(CNC2CCN(CCc3ccncc3)CC2)cc1F`: the cytotoxicity at 10 µM is -12.6%.

Take `Cc1ccc(CNC(=O)C2CCCCN2C(=O)OC(C)(C)C)cn1` (stereo unspecified): the cytotoxicity at 10 µM was -0.408%.

Turning to `Cc1nc(C)n(C2CCCN(C(=O)CCc3cn(C)nc3C)C2)n1` (stereo unspecified), the cytotoxicity at 10 µM was -11.5%.

Take `O=C(NCCSCc1ccc(Br)s1)C1CCCN(C(=O)c2cccs2)C1` (stereo unspecified): the cytotoxicity at 10 µM was -1.79%.

For the molecule `CCCN1C(=O)C2(CCCCC2)NC1c1c[nH]nc1-c1cccnc1` (stereo unspecified), the cytotoxicity at 10 µM was found to be 4.59%.

Regarding `CC(C)=CCN1CCN(C(=O)C2CC2)CC1`, the cytotoxicity at 10 µM was determined as 6.64%.

`CC(C)c1nccn1CCn1cnc2ccsc2c1=O`: the cytotoxicity at 10 µM is 4.4%.

For the molecule `NS(=O)(=O)c1cnn(-c2ccc(NC(=O)C3CCCCC3)cn2)c1`, the cytotoxicity at 10 µM was determined as 2.27%.

In the case of `CCOc1cc(CNC(C)c2ccc(F)cc2)ccn1` (stereo unspecified), the cytotoxicity at 10 µM came out at 10.9%.

For `c1ccc(Cc2nc(CNCCn3cccn3)cs2)cc1`, the cytotoxicity at 10 µM is -2.79%.

As for `Cc1cc(NCC(C)C)ccc1C(=O)N(C)C`, the cytotoxicity at 10 µM was found to be 9.86%.

Take `COCC1CN(C(=O)Nc2cc(Br)ccc2F)CCO1` (stereo unspecified): the cytotoxicity at 10 µM was -0.749%.

Regarding `Cc1nc(C2CCCN(C(=O)CN3CCCNC3=O)C2)sc1C` (stereo unspecified), the cytotoxicity at 10 µM was found to be 10.4%.

On to `CN(CC1(CO)CCOCC1)[C@@H]1c2ccccc2C2(CCNCC2)[C@H]1O`, for which the cytotoxicity at 10 µM is -6.87%.

With `CC(C)(C)CC(=O)N1CCC(n2cc(C3(O)CCCC3)nn2)CC1`, the cytotoxicity at 10 µM worked out at 8.64%.

For `CN(Cc1nccs1)C1CCN(c2ncccn2)CC1`, the cytotoxicity at 10 µM stood at 10.1%.

As for `CCS(=O)(=O)N1CCC(c2nnc(CN3CCCCCC3)n2C)CC1`, the cytotoxicity at 10 µM is -8.01%.

In the case of `Cc1c(NC(=O)NC2CN3CCC2CC3)cccc1C(=O)N1CCCC1` (stereo unspecified), the cytotoxicity at 10 µM came to 10.1%.

Turning to `CCn1c(N)nc2cc(C(=O)NCCc3sccc3C)cnc21`, the cytotoxicity at 10 µM was -23.3%.

With `Cc1ccccc1N1CCCN(C(=O)CCCS(N)(=O)=O)CC1`, the cytotoxicity at 10 µM is -16%.

For `CO[C@H]1CN(C(=O)c2ccc3oc(C)cc3c2)CC[C@@]12CCCO2`, the cytotoxicity at 10 µM was determined as 0.153%.

On to `CC(=O)N1CCCN(C(=O)c2cnn(C(C)(C)C)c2C)CC1`, for which the cytotoxicity at 10 µM turned out to be 2.89%.

For the molecule `Cc1nnc(NC(=O)NCc2ccc(OC(C)C)nc2)s1`, the cytotoxicity at 10 µM was -10.4%.

Turning to `CC1CN(CC(=O)Nc2ccncc2)CCN1c1nccs1` (stereo unspecified), the cytotoxicity at 10 µM was 29.5%.

In the case of `Cc1nn(C)c(C)c1NC(=O)CN1CCN(c2nccs2)C(C)C1` (stereo unspecified), the cytotoxicity at 10 µM is -5.55%.

Take `Cc1cc2n(n1)CC(CNCc1ccc(Oc3ccccc3)nc1)CN2` (stereo unspecified): the cytotoxicity at 10 µM is -10.1%.

With `CC(C)c1noc(CCCC(=O)N2CCN(Cc3ccsc3)CC2)n1`, the cytotoxicity at 10 µM is -5.19%.

Take `O=C(c1ccc2c(c1)COC2)N1CCN(CCO)CC1`: the cytotoxicity at 10 µM was -16.5%.

For `CCn1ncc2c1CCCC2NCc1ccc(OC)c(F)c1` (stereo unspecified), the cytotoxicity at 10 µM was -6.07%.

With `CCCc1noc(CN2CCC(c3ccnn3CCO)CC2)n1`, the cytotoxicity at 10 µM is -19.9%.

With `CC(c1cc(F)ccc1F)N(C)C(=O)NCc1ccnc(N(C)C)c1` (stereo unspecified), the cytotoxicity at 10 µM is -16.8%.

Take `Cc1nnc2n1CCN(C(=O)c1ccnc(N(C)C)c1)C2`: the cytotoxicity at 10 µM is -16.2%.

As to `CCC(CC)C(=O)N(C)CC(=O)Nc1ccc(Br)cn1`, the cytotoxicity at 10 µM was -11.2%.

In the case of `Cc1cc(C)n(CC2CCCN2C(=O)c2c(C)noc2C)n1` (stereo unspecified), the cytotoxicity at 10 µM was -13.8%.

For `O=C(NCCNc1ncccn1)C1CC(=O)N(C2CCCC2)C1` (stereo unspecified), the cytotoxicity at 10 µM was -16.2%.

Take `CC(C)CN1CC(C(=O)NCCNc2ncccn2)CC1=O` (stereo unspecified): the cytotoxicity at 10 µM is -23%.

Regarding `Cc1nc(C2CCCN2CCCc2nc3ccccc3o2)no1` (stereo unspecified), the cytotoxicity at 10 µM was -9.24%.

`O=C(NCCNc1ncccn1)N1CCN(C2CCCC2)CC1`: the cytotoxicity at 10 µM was -10%.

As to `COc1c(C2CCCN2CC(=O)Nc2ccncc2)c(C)nn1C` (stereo unspecified), the cytotoxicity at 10 µM was -12.7%.

In the case of `Cc1ccc2cc(C(=O)N3CCC(Nc4cccnn4)CC3)[nH]c2c1`, the cytotoxicity at 10 µM is -21%.

With `CC(Cn1ccnc1)NC(=O)N1CCCN(Cc2cccs2)CC1` (stereo unspecified), the cytotoxicity at 10 µM is -12.4%.

Regarding `Cc1nc(C)n(CC2CN(CCC(=O)N3CCCCC3)CCO2)n1` (stereo unspecified), the cytotoxicity at 10 µM is -4.64%.

Consider `O=C(CCSc1ccccc1F)NS(=O)(=O)c1ccc2c(c1)OCCO2`, for which the cytotoxicity at 10 µM was -0.841%.

Consider `O=C(CCc1ccc(F)cc1)NS(=O)(=O)c1ccc2c(c1)OCCO2`, for which the cytotoxicity at 10 µM was -12.8%.

Turning to `Cc1ccc(N2CC[C@H]3O[C@@H](C(=O)NCc4ccco4)CC[C@H]32)nn1`, the cytotoxicity at 10 µM was determined as 2.03%.

Regarding `CC(=O)N1[C@H](Cn2cncn2)C[C@@H]2CN(c3ncc(F)cn3)CC[C@@H]21`, the cytotoxicity at 10 µM is -5.09%.

For the molecule `CN(C)S(=O)(=O)N1C[C@@H]2C[C@H](C(=O)NCc3ccccc3)[C@H](C1)O2`, the cytotoxicity at 10 µM is 4.09%.

These data come from ChEMBL document CHEMBL4513216, “Probing the Open Global Health Chemical Diversity Library for Multistage-Active Starting Points for Next-Generation Antimalarials” (ACS Infect Dis, 2020).
